Results from different studies.
Lines come from different studies, so protocols differ.
Target: Mitogen-activated protein kinase kinase kinase 4 (MAP3K4, Homo sapiens, UniProt Q9Y6R4)

| Compound | assay | setting | remaining binding [%] |
| --- | --- | --- | --- |
| CN(C)c1ncc(F)c(-c2cnn3ncccc23)n1 | binding | 1 µM | 100 |
| N#Cc1ccccc1CSc1nnc2c(n1)[nH]c1ccccc12 | binding, competition with immobilised ligand | 10 µM | 100 |
| CN(C)C(=O)Cn1cc(-c2nc([C@@](C)(c3ccc(-c4cnc(N)nc4)cc3)C3CC3)no2)cn1 | cell-free assay, competition with immobilised ligand | 1 µM | 91 |
| O=C(NCCCN1CCOCC1)c1ccc(Nc2ncc(Cl)c(-c3ccc(Cl)s3)n2)cc1 | binding, competition with immobilised ligand | 1 µM | 54 |
| O=C(N[C@H]1CCCCC/C=C\C2C[C@@]2(C(=O)O)NC(=O)[C@@H]2C[C@@H](Oc3ccncc3)CN2C1=O)OC1CCCC1 (stereo partly drawn) | binding, competition with immobilised ligand | 1 µM | 91 |
| CN(CCCC(F)(F)F)c1nccc(-c2cnn3ncccc23)n1 | binding | 1 µM | 81 |
| CCN1CCN(Cc2ccc(C(=O)Nc3ccc(C)c(Oc4ccc5c(c4)CC(=O)N5)c3)cc2C(F)(F)F)CC1 | binding, competition with immobilised ligand | 1 µM | 100 |
| COc1ccnn2ncc(-c3ccnc(N(C)C)n3)c12 | binding | 1 µM | 100 |
| CN(C)C(=O)Cn1cc(-c2nc(C3(c4ccc(-c5cnc(N)nc5)cc4)CC3)no2)cn1 | cell-free assay, competition with immobilised ligand | 1 µM | 92 |
| C[C@@H](c1ccc(-n2cnc3c(N)ncnc32)cc1)N1CCc2nn(C)c(Cc3ccccc3)c2C1=O | binding, competition with immobilised ligand | 0.1 µM | 100 |
| Cc1cnn2ncc(-c3ccnc(N(C)C)n3)c2c1 | binding | 1 µM | 86 |
| COc1ccc2c(O[C@@H]3C[C@H]4C(=O)N[C@]5(C(=O)O)CC5/C=C\CCCCC[C@H](NC(=O)OC5CCCC5)C(=O)N4C3)cc(-c3csc(NC(=O)C(C)C)n3)nc2c1C (stereo partly drawn) | cell-free assay, competition with immobilised ligand | 1 µM | 74 |
| COc1cnc(Nc2cccc(S(N)(=O)=O)c2)nc1N1CCN(c2ccccc2)C(=O)C1 | binding, competition with immobilised ligand | 1 µM | 100 |
| O=C(NCCCN1CCOCC1)c1ccc(Nc2nccc(-c3cc4ccccc4s3)n2)cc1 | binding, competition with immobilised ligand | 1 µM | 68 |
| CNC(=O)[C@@H]1CC[C@@H](n2c(-c3ccc4cnccc4c3)nc3ccc(C(=O)NCc4cccc(C(N)=O)c4)cc32)C1 | binding, competition with immobilised ligand | 1 µM | 100 |
| CSc1cccnc1N1CCN(Cc2nc3ccccc3[nH]2)CC1 | cell-free assay, competition with immobilised ligand | 1 µM | 100 |
| N[C@@H]1CCN(c2nccc(-c3cnn4ncccc34)n2)C1 | binding | 1 µM | 100 |
| C[C@@H]1CN(c2ccc3ncc(-c4ccc5[nH]nc(C6CC6)c5c4)n3n2)C[C@H](C)O1 | binding, competition with immobilised ligand | 0.5 µM | 100 |
| Cc1cnc(Nc2ccc(C(=O)N3CCC(N4CCCC4)CC3)cc2)nc1-c1cc2ccccc2s1 | binding, competition with immobilised ligand | 1 µM | 32 |
| CC(C)(C)c1ccc(-c2nc(CBr)nn2-c2cccc(O)c2)cc1 | cell-free assay, competition with immobilised ligand | 10 µM | 91 |
| O=C(O)[C@H]1[C@H](Cn2nnc3ccccc3c2=O)CC[C@@H]1C(=O)c1ccc(OCCC2CCOCC2)cc1 | cell-free assay, competition with immobilised ligand | 1 µM | 100 |
| c1cncc(-c2cccc(Nc3nccc(NC4CCCCC4)n3)c2)c1 | binding, competition with immobilised ligand | 10 µM | 88 |
| CCC(=O)N[C@H]1CC[C@@H](C(=O)N(C)c2ccc(-c3nc4ccccc4o3)cc2)C1 | cell-free assay, competition with immobilised ligand | 1 µM | 100 |
| O=C(Nc1c[nH]nc1C(=O)NC1CCNCC1)c1cc(F)cc(F)c1 | binding, competition with immobilised ligand | 1 µM | 100 |
